A selection: hits, their analogues and other compounds. The true share with any hit is near 1.7%.
HCV core dimer – inhibitors of HCV core protein dimerization, primary screen, biochemical, TR-FRET, high-throughput; TR-FRET GST/Flag-core106 dimerization, 1536-well; inhibition, % at 5 µM; 0.33% of 300,000 active;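 active means inhibition above the mean of all tested compounds plus 3 SD, set per screening campaign, cut at about 45% in these data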
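Assay system: GST-tagged and Flag-tagged HCV core protein residues 1-106 / Times: compound-protein-antibody incubation 4 h at 22.5 °C / Signal: time-resolved FRET, ex 340 nm, em 617 and 671 nm / Evaluation: % inhibition based on acceptor/donor emission ratio / Benchmarks: wells lacking GST-core106 and wells with excess unlabelled core106 / Repeats: singlicate, one well per compound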
EBV gp42 inh – Epstein-Barr virus gp42 inhibitors, primary screen, biochemical, uHTS, fluorescence polarization; AID 1085, 2008; Fluorescence polarization binding assay, mP read-out; 0.42% of 220,000 active; inhibition, % (tested at 21.74 µM); Glycoprotein 42 (Epstein-Barr virus (strain AG876)), Q1HVG2; in the data active means inhibition above about 50%
ZTA DNA inh – ZTA (EBV) inhibition in EBNA-1 counter-screen | P03206 | ZTA-DNA binding, fluorescence polarization | inhibition, % at 11 µM | 0.15% of 320,000 active | AID 2234; in the data active means inhibition above about 33%
Target sequence (P03206 whole entry, looked up): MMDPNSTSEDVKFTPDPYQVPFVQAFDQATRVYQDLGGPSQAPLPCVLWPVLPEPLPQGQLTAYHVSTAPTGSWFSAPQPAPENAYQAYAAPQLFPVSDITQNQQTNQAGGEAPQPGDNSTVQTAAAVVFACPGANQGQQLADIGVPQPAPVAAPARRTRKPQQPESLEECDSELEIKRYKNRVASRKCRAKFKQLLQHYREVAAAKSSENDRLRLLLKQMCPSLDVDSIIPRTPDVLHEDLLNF
MEX-5 binding – MEX-5 zinc finger RNA-binding disruptors – biochemical, C. elegans, fluorescence polarization, MLPCN library, primary screen. Zinc finger protein mex-5 (Caenorhabditis elegans), Q9XUB2. MEX-5/FITC-TCR2 RNA binding; stronger effect = lower value. activity score (negative = inhibition of binding), % at 10 µM. 0.38% of 300,000 active. AID 1832, 2009;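 active means inhibition past about -25% in most replicates, and total fluorescence under double the plate's negative control median, limit read from the data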
Target sequence (Q9XUB2 whole entry, looked up): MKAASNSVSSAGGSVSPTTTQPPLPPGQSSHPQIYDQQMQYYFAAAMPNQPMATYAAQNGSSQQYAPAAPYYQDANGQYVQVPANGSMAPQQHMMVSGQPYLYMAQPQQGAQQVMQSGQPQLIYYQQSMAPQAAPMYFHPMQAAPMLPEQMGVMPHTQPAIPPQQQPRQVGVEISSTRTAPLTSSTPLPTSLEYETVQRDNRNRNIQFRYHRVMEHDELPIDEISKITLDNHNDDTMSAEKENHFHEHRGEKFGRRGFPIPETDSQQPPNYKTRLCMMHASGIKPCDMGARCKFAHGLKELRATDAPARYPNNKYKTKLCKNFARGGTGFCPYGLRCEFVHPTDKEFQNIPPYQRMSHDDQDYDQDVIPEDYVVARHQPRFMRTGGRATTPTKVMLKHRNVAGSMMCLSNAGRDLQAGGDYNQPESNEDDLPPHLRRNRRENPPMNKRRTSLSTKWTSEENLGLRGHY
HCV NS3 hel inh – inhibitors of HCV NS3 helicase, primary screen, biochemical, Cy5 molecular beacon fluorescence | NS3 helicase DNA unwinding | Hepatitis C virus NS3 helicase | 0.56% of 290,000 active | inhibition, % at 10.9 µM;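 active means inhibition above the mean of all tested compounds plus 3 SD, set per campaign, cut at about 35% in these data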
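Test system: hepatitis C virus NS3 helicase domain fragment enzyme. Also added: annealed dual-labelled DNA beacon duplex, ATP-started. Timing: 60 min unwinding reaction at 25 °C after ATP addition. Technique: Cy5 fluorescence. Measure: % inhibition of unwinding.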
EBNA-1 inhibitor – EBNA-1 DNA-binding inhibitors, primary screen, biochemical, fluorescence polarization. inhibition, % at 14.8 µM. 0.34% of 300,000 active. AID 1950, 2009; in the data active means inhibition above about 28%
NS3 hel confirm – HCV NS3 helicase inhibitors, retest, confirmation, biochemical, Cy5 molecular beacon fluorescence, triplicate; NS3 helicase DNA unwinding; inhibition, % at 10.9 µM; shares compounds with HCV NS3 hel inh; 31% of 1,600 active; AID 1943, 2009;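 active means inhibition above the mean of all tested compounds plus 3 SD, cutoff set per campaign, cut at about 36% in these data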
FID counter trip – compounds displacing fluorescent DNA intercalator, artefact control for HCV NS3 helicase inhibitor project, biochemical, FID fluorescence, triplicate. shares compounds with HCV NS3 hel inh. DNA fluorescent intercalator displacement. inhibition, % at 7.9 µM. 4% of 1,600 active; in the data active means inhibition above about 37%;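 further: higher means more displacement of ethidium bromide from the DNA hairpin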
FID counter DR – compounds displacing fluorescent intercalator from DNA, dose response, counter-screen for HCV NS3 helicase inhibitor project, biochemical, fluorescence; 120 tested, under 10 active; AID 2172, 2009; fluorescent intercalator displacement from DNA; shares compounds with HCV NS3 hel inh; IC50, µM; call rule not given here
Of the large screens only hits and unclear results are named; the others gave an inactive call (follow-up assays come after a bar, where shown).

Cc1nn(Cc2ccc(Cl)cc2)c(C)c1NC(=O)c1cc(-c2ccco2)on1	none
CCC(C)Sc1ccc([C@@H]2[C@H]3C(=O)N(CC)C(=O)[C@H]3[C@]3(C(=O)OC)CCCN23)cc1OC (stereo partly specified)	none (no result: EBV gp42 inh, MEX-5 binding, HCV NS3 hel inh)
Cn1c(SCc2n[nH]c(=S)n2-c2ccccc2)nnc1-c1ccccc1	HCV NS3 hel inh 46.8 | NS3 hel confirm inactive | FID counter trip inactive
COc1ccc(-c2nc3c(c(SCC(=O)Nc4cccc(O)c4)n2)Cc2c(CO)cnc(C)c2O3)cc1	HCV core dimer 71, HCV NS3 hel inh 70 (no result: EBV gp42 inh) | NS3 hel confirm inactive | FID counter trip inactive
Cc1nn(Cc2ccc(Cl)c(Cl)c2)c(C)c1NC(=O)c1cc(-c2ccco2)on1	HCV NS3 hel inh 40 | NS3 hel confirm inactive | FID counter trip inactive
CN1CCN(C(c2ccc(Br)cc2)c2cc(Cl)c3cccnc3c2O)CC1 (stereo unspecified)	HCV NS3 hel inh 40.0 (no result: EBV gp42 inh) | NS3 hel confirm inactive | FID counter trip 74.2
C=CCOc1ccc(C2/C(=C(\O)c3ccc4c(c3)OCCO4)C(=O)C(=O)N2CCCN2CCOCC2)cc1 (stereo unspecified)	HCV NS3 hel inh 50.0 (no result: EBV gp42 inh) | NS3 hel confirm inactive | FID counter trip inactive
CN(C)C(=O)C[n+]1ccc(C(N)=O)cc1	none
O=c1[nH]c(-c2ccccc2)ncc1Oc1ccccc1	none (no result: EBV gp42 inh, HCV NS3 hel inh)
COc1ccc(N(CC(=O)NC2CCCC2)C(=O)CCC(=O)Nc2nc(C)cs2)cc1OC	none (no result: EBV gp42 inh)
CCn1nnc(-c2ccccc2NC(=O)c2ccc(-n3cnnn3)cc2)n1	none
COC(=O)N/N=C/c1cc(C)n(-c2ccc(F)cc2)c1C	HCV NS3 hel inh 42.2 | NS3 hel confirm inactive | FID counter trip inactive
CC(=O)c1ccc2c(c1)C1C=CCC1C(C(=O)O)N2 (stereo unspecified)	HCV NS3 hel inh 51 (no result: HCV core dimer, ZTA DNA inh, MEX-5 binding, EBNA-1 inhibitor) | NS3 hel confirm 90 | FID counter trip inactive
O=C(Nc1cccc(C(=O)N2CCN(c3ccccc3)CC2)c1)c1ccco1	none (no result: EBV gp42 inh)
CCOC(=O)C1=NN(C(=O)c2ccccc2)C(O)(c2ccc(C)cc2)C1 (stereo unspecified)	HCV NS3 hel inh 44 | NS3 hel confirm inactive | FID counter trip inactive
N#C/C(=C(\O)c1cc(Cl)sc1Cl)c1nc2ccccc2[nH]1	HCV NS3 hel inh 43 (no result: EBV gp42 inh) | NS3 hel confirm inactive | FID counter trip inactive
Oc1c(Br)cc(Br)cc1/C=N/Nc1ccc(Cl)nn1	HCV NS3 hel inh 41.3 (no result: EBV gp42 inh) | NS3 hel confirm inactive | FID counter trip inactive
Cc1ccc(-c2cc(C(=O)O)c3cc(Br)ccc3n2)s1	HCV NS3 hel inh 38 (no result: HCV core dimer, EBV gp42 inh, ZTA DNA inh, EBNA-1 inhibitor) | NS3 hel confirm 37 | FID counter trip inactive
CCCCCn1c(C)c2c(OCC)cccc(=O)c2c1C	HCV NS3 hel inh 54 | NS3 hel confirm inactive | FID counter trip inactive
Cc1cc(C)n(/N=C/c2ccccc2)c(=O)c1C#N	none
CCCOc1cccc(C2/C(=C(\O)c3ccc4c(c3)OCCO4)C(=O)C(=O)N2CCCn2ccnc2)c1 (stereo unspecified)	HCV NS3 hel inh 41.0 (no result: EBV gp42 inh) | NS3 hel confirm inactive | FID counter trip inactive
CCn1cc(S(=O)(=O)Nc2cc(F)ccc2C)cn1	HCV NS3 hel inh 59 | NS3 hel confirm inactive | FID counter trip inactive
Cc1ccc(C(=O)C2=C(O)C(=O)N(Cc3ccco3)C2c2cccc(Br)c2)o1 (stereo unspecified)	HCV NS3 hel inh 101 (no result: EBV gp42 inh) | NS3 hel confirm 92 | FID counter trip inactive
COCCCn1c(=NC(C)=O)c(C#N)cc2c(=O)n3cccc(C)c3nc21	none
Cc1ccc(C)c(NC(=O)CSc2nc(=O)n(CCN3CCOCC3)c3c2CCCC3)c1	none (no result: EBV gp42 inh, HCV NS3 hel inh)
O=C(Cc1ccc(Br)cc1)N1CCN(C(=O)c2ccco2)CC1	HCV NS3 hel inh 38 (no result: EBV gp42 inh) | NS3 hel confirm inactive | FID counter trip inactive
O=C(O)c1cc([N+](=O)[O-])cc([N+](=O)[O-])c1N1CCN(c2cccc(C(F)(F)F)c2)CC1	HCV NS3 hel inh 42 (no result: HCV core dimer, EBV gp42 inh, ZTA DNA inh, EBNA-1 inhibitor) | NS3 hel confirm 55 | FID counter trip inactive
CC(=O)Oc1ccc(C(=O)[C@H]2[C@H]3C(=O)N(c4ccc(C)cc4)C(=O)[C@H]3[C@@H]3C=CC=NN32)cc1	none
O=C(CCc1nc2ccccc2c(=O)[nH]1)OCC(=O)N1CCc2ccccc21	HCV NS3 hel inh 70 | NS3 hel confirm inactive | FID counter trip inactive
CN(CC(=O)Nc1ccccc1Br)C(=O)c1cc2c(s1)CCCCC2	none (no result: EBV gp42 inh, HCV NS3 hel inh)
COc1ccccc1NC(=O)CCS(=O)(=O)c1ccc2c(c1)NC(=O)C(C)S2 (stereo unspecified)	HCV NS3 hel inh 46 (no result: EBV gp42 inh) | NS3 hel confirm inactive | FID counter trip inactive
COc1cccc(N2CC(O)=C(c3nc4ccccc4s3)C2=N)c1	none
O=[N+]([O-])/C(C=Nc1ccccc1O)=C\Nc1ccccc1O	HCV NS3 hel inh 38 (no result: HCV core dimer, ZTA DNA inh, EBNA-1 inhibitor) | NS3 hel confirm inactive | FID counter trip inactive
Cc1ccc2nc(NCC(N)=O)nc(-c3ccccc3)c2c1	none
CCc1ccccc1OCC(=O)NC1CCCC1	HCV NS3 hel inh 49 (no result: HCV core dimer, ZTA DNA inh, EBNA-1 inhibitor) | NS3 hel confirm inactive | FID counter trip inactive
Cc1ccc(-c2cc(C(=O)O)c3cc(Br)ccc3n2)o1	HCV NS3 hel inh 38 | NS3 hel confirm 79 | FID counter trip inactive
CCOC(=O)c1ccc(CNC(=O)CSc2nnc(-c3ccncc3)o2)cc1	none
CSc1nc(NCc2ccco2)c2c3c(sc2n1)CN(C)CC3	none
